# Hits are enriched below; roughly 4.5% of the tested compounds scored in any of these assays.
# OX1R antag-1: human HCRTR1 antagonism; inhibition, % at 5 µM; CHO/OX1R cells, Fluo-8 calcium fluorescence, orexin A; hit rate 0.43% among 330,000; O43613;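 active = inhibition above its plate's threshold, mean inhibition of all tested compounds on the plate plus 3 SD, cut at about 37% in these data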;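 note: 0% = orexin A challenge wells and 100% = SB-334867-A antagonist wells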
# TAAR1 ag: agonists of human TAAR1 | hit rate 0.99% among 360,000 | AID 624467 | CHO RD-HGA16 TAAR1, Fluo-8 calcium fluorescence; vehicle wells 0%, saturating PEA agonist 100% | activation, % at 3 µM | Q96RJ0;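 active = activation above the mean activation of all test compounds in the run plus 3 SD, cut at about 38% in these data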
#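 Benchmarks: low control DMSO, high control PEA (EC100); System: CHO RD-HGA16 cells carrying human TAAR1 plus Gα16; Detection: Fluo-8 fluorescence, 5 s baseline then 140 s kinetic read; Schedule: 17-24 h plating, Fluo-8 75 min 37 °C, 30 min RT; Read-out basis: % activation from peak over basal fluorescence ratio, DMSO-to-PEA scaled.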
# CHO parental Ca: signal in parental CHO cells, OX1R antagonist counter-screen; parental CHO-K1, ATP-induced calcium, Fluo-8 fluorescence; inhibition, % at 5.6 µM; hit rate 0.63% among 330,000; AID 463079;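 active = inhibition above that plate's mean sample inhibition plus 3 SD, cut at about 26% in these data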;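 note: 0% = ATP-challenged DMSO wells and 100% = DMSO wells without ATP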
#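 Assay system: untransfected parental CHO cell line. Also added: ATP agonist challenge. Dosing: one dose, 5.6 µM nominal. Measured by: Fluo-8 fluorescence. Read-out: % inhibition. Benchmarks: ATP wells versus no-ATP DMSO wells. Repeats: no replicates.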
# TAAR1 antagonist: human TAAR1 antagonism; Q96RJ0; AID 624466; hit rate 1.5% among 360,000; CHO RD-HGA16 TAAR1, Fluo-8 calcium fluorescence, antagonist; inhibition, % at 3 µM;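 active = inhibition above a per-plate cutoff, the mean inhibition of test compounds on that plate plus 3 SD, cut at about 49% in these data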;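 note: 0% = DMSO plus EC80 beta-PEA response and 100% = DMSO alone without agonist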
#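 Test system: RD-HGA16 CHO cells with stable hTAAR1 and Gα16 / Probe or stimulus: EC80 β-phenethylamine stimulus / Times: seeding 17-24 h prior, 75-min 37 °C, 30-min RT dye loading / Detection: Fluo-8 calcium-sensitive fluorescence / Read-out basis: % inhibition scaled between DMSO and EC80 PEA controls / Repeats: singlicate, one well per test compound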
# OX1R antag-2: blocks the human orexin 1 receptor. OX1R-expressing cells, FRET antagonist read-out. inhibition, % at 6.6 µM. hit rate 1.8% among 330,000. O43613. AID 485270; in the data active = inhibition mostly above about 38%, no sharp cut-off; inactive = mostly below about 40%;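 note: 0% = agonist challenge alone and 100% = reference antagonist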
# GPR7 antagonist: antagonists of human GPR7 (neuropeptides B/W receptor 1). P48145. GPR7-expressing cells, fluorescence antagonist assay. inhibition, % at 4.4 µM. hit rate 1.1% among 290,000. AID 1861; in the data active = inhibition above about 16%, passing the limit was not always enough;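 note: cells stimulated with the agonist NPW; 0% = agonist with vehicle and 100% = vehicle without agonist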
# Target sequence (P48145 whole entry, looked up): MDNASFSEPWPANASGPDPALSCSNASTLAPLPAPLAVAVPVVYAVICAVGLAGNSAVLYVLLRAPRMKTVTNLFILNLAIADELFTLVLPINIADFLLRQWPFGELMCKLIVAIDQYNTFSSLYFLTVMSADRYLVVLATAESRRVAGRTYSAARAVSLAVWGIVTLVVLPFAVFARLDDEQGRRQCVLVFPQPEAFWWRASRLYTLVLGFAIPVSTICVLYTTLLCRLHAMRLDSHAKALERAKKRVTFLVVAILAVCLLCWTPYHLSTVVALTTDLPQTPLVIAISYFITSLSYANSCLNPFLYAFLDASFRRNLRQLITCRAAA
# * = called active by the depositor; . = no result shown.
SMILES,OX1R antag-1,TAAR1 ag,CHO parental Ca,TAAR1 antagonist,OX1R antag-2,GPR7 antagonist
COc1cc2c(C#CCCO)c(-c3ccsc3)oc(=O)c2cc1OC,-6,8,-17,31,61*,.
CCN1/C(=C/C=C/c2sc3ccccc3[n+]2CC)Sc2ccccc21,36,.,61*,.,41*,.
C=CC[C@@H](CC(=O)N(CCO)Cc1ccccc1)C(=O)N[C@H](COC(=O)[C@H](CC=C)CC(=O)OC(C)(C)C)Cc1c[nH]c2ccccc12,-19,7,-12,42,1,.
Cc1ccccc1-n1nc2c(c1NC(=O)c1cc3ccccc3oc1=O)CS(=O)C2 (stereo unspecified),-14,.,-14,.,46*,-16
COc1ccc(OC)c(S(=O)(=O)N2CCC(C(=O)Nc3cccc(C(F)(F)F)c3)CC2)c1,13,16,0,53*,37,-9
CN(C)c1ccc(/C=C/C(=O)c2ccccc2O)cc1,14,22,38*,30,19,0
CCCC(NCC(O)COc1ccc(-c2ccccc2)cc1)c1ccccc1 (stereo unspecified),38,40*,53*,-6,-1,19
Cc1ccc(NC(=O)c2nc[nH]c2C(=O)NCCCCCCNC(=O)c2[nH]cnc2C(=O)Nc2ccc(C)cc2)cc1,-8,3,-5,-7,2,.
COCCNc1nc(Oc2ccc(CC(=O)OC)cc2)c2sc(-c3ccccc3)cc2n1,.,1,.,-2,.,.
COc1cc2[nH]c(=O)n3nc(-c4ccccc4)nc3c2cc1OC,1,.,-8,.,37*,3
CC(=O)NNc1ncnc2ccccc12,-12,5,0,1,6,7
COc1ccc(CNC(=O)COC(=O)c2cc(-c3cccs3)nc3ccccc23)cc1OC,10,16,-10,34,48*,1
Cc1c(Nc2nc3ccccc3nc2NS(=O)(=O)c2cccc(Cl)c2)c(=O)n(-c2ccccc2)n1C,-32,1,-9,-17,27,4
O=C(Nc1ccc(-c2csc(Nc3ccccc3)n2)cc1)c1cccc(C(F)(F)F)c1,-29,5,-5,52*,15,.
COc1ccc2c(c1)[C@]1(C(=O)N2C)C2=C(CCCC2=O)Oc2cc(C)oc(=O)c21,.,0,.,-5,.,.
COc1ccc(NS(=O)(=O)c2ccc(C(=O)N(C)Cc3cccs3)cc2)cc1,.,45*,.,34,.,.
COc1ccc(OC)c(S(=O)(=O)N2CCN(c3c(C)cccc3C)CC2)c1,-29,-2,26*,3,13,-16
O=C(OCc1ccccc1)N1CCC2CC1c1cc(/C=C/CCCSc3ncccn3)ccc12 (stereo unspecified),.,0,.,9,.,.
CN1CCC(CO)(Cc2ccccc2)CC1,5,1,1,-7,10,-15
O=C(c1cc(COc2ccc3ncccc3c2)on1)N1CCC(O)CC1,-2,6,19,11,15,-13
Cc1csc(SCC(=O)N(C)CC(=O)Nc2ccc(F)cc2)n1,-21,.,-3,.,7,-2
CCOc1ccc(C2CC(c3cccc(Cl)c3)n3nc(N)nc3N2)cc1 (stereo unspecified),-6,2,-8,2,20,-2
Nc1nc(CSc2nc3ccccc3s2)nc(Nc2ccccc2)n1,60*,.,-30,.,92*,-12
COC(=O)C1=C(C)N(Cc2ccccc2)C(=NCCc2c[nH]c3ccccc23)N[C@H]1c1cccc(C(F)(F)F)c1,67*,.,38,.,4,.
O=C(Oc1ccc[nH]c1=O)c1cc([N+](=O)[O-])cc([N+](=O)[O-])c1,0,0,7,-22,68*,-7
CN(CC(=O)NCC(=O)Nc1ccc(F)cc1)CC(=O)Nc1ccc(Cl)c(C(F)(F)F)c1,.,1,.,3,.,.
CCCCN1C(=O)C2(NNc3ccccc3O2)c2ccccc21 (stereo unspecified),37*,10,31,21,3,10
Cc1ccc(C(=O)OCC(=O)N(Cc2ccccc2)C(C)C)cc1C,9,3,-26,-2,36*,.
Cc1ccc2n(n1)c(=O)c(Cc1ccccc1)c([O-])[n+]2-c1ccccc1,-6,0,2,21,48*,-3

# Screening data (PubChem)
